# Results reported in ChEMBL document CHEMBL1125298, “Hypocholesterolemic activity of synthetic and natural tocotrienols” (J Med Chem, 1992).
# Values joined by “and” are separate entries in the source; they are usually repeats but may differ in a detail not shown here. Equal entries are not always repeated.
# Columns and labels:
# Gallus gallus [1] = species on record: Gallus gallus; test: Compound is evaluated for the effect on lipid metabolism in 6-week-old male chickens at a concentration of 20 ppm in the diet and measured for HDL cholesterol; assay type: functional
# Gallus gallus [2] = species on record: Gallus gallus; test: picomoles of mevalonic acid synthesized per minute per mg of microsomal protein; assay type: functional, organism-based
# Gallus gallus [3] = species on record: Gallus gallus; test: Compound is evaluated for the effect on lipid metabolism in 6-week-old male chickens at a concentration of 20 ppm in the diet and measured for LDL cholesterol; assay type: functional
# Procedure, shortened: (§1)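 Male chicks were raised 2 weeks on a corn-soybean control diet, then fed 4 weeks on control diet or the same diet with compound added. All birds were fasted 36 h and refed 48 h before sacrifice. Serum cholesterol is given as mg/100 mL.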
# Gallus gallus [4] = species on record: Gallus gallus; test: Compound is evaluated for the effect on lipid metabolism in 6-week-old male chickens at a concentration of 20 ppm in the diet and measured for total cholesterol; assay type: functional
# HepG2 [5] = test: Compound evaluated for Percent inhibition of cholesterol synthesis from HMG-CoA Reductase in HepG2 cell; assay type: functional, Homo sapiens
# HepG2 [6] = test: Compound evaluated for Percent inhibition of cholesterol synthesis from [14C]acetate in HepG2 cell; assay type: functional, Homo sapiens
# Rattus norvegicus [7] = species on record: Rattus norvegicus; test: Percent inhibition at 250 ug/mL of binary mixtures of compound and delta-tocotrienol on cholesterol synthesis in rat hepatocytes; assay type: functional, Hepatocyte
# Rattus norvegicus [8] = species on record: Rattus norvegicus; test: Percent inhibition at 250 ug/mL of binary mixtures of compound and gamma-tocotrienol on cholesterol synthesis in rat hepatocytes; assay type: functional, Hepatocyte
# Rattus norvegicus [9] = species on record: Rattus norvegicus; test: Compound is evaluated for the inhibition of cholesterol biosynthesis in isolated rat hepatocytes at the concentration 250 (ug/mL); assay type: functional, Hepatocyte
# Rattus norvegicus [10] = species on record: Rattus norvegicus; test: Compound is evaluated for the inhibition of cholesterol biosynthesis in isolated rat hepatocytes at the concentration 500 ug/mL; assay type: functional, Hepatocyte
# Rattus norvegicus [11] = species on record: Rattus norvegicus; test: Inhibitory concentration required to inhibit cholesterol synthesis in isolated rat Hepatocytes; assay type: functional, Hepatocyte
# Rattus norvegicus [12] = species on record: Rattus norvegicus; test: Compound is evaluated for the inhibition of cholesterol biosynthesis in isolated rat hepatocytes at the concentration 125 (ug/mL); assay type: functional, Hepatocyte
# HepG2 [13] = test: Compound evaluated for percent inhibition of cholesterol synthesis from HMG-CoA Reductase in HepG2 cell; assay type: functional, Homo sapiens
# HepG2 [14] = test: Compound evaluated for percent inhibition of cholesterol synthesis from [14C]acetate in HepG2 cell; assay type: functional, Homo sapiens; set-up: concentration or dose not given beside the values
# HepG2 [15] = test: Compound is evaluated for the inhibition of cholesterol synthesis in HepG2 cells for an incubation time of 2 (h); assay type: functional, cell-based; conditions: Homo sapiens
# Procedure, shortened: (§2)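 HepG2 cells were grown in RPMI-1640 with 10% FBS. At about 70% confluence they were switched to 7% lipid-depleted serum for 16 h. Compound in DMSO (0.5% v/v final) was added for the stated time. A [2-14C]acetate pulse over the final 60 min measured incorporation into digitonin-precipitable sterols. IC50 came from linear regression of at least four concentrations, each in duplicate.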
# HepG2 [16] = test: Compound is evaluated for the inhibition of cholesterol synthesis in HepG2 cells for an incubation time of 4 (h); assay type: functional, cell-based; conditions: Homo sapiens; procedure, shortened: as §2
# HepG2 [17] = test: Compound is evaluated for relative potency versus gamma-tocotrienol at 2 (h) time point in HepG2 cells; assay type: functional, Homo sapiens
# HepG2 [18] = test: Compound is evaluated for relative potency versus gamma-tocotrienol at 4 (h) time point in HepG2 cells; assay type: functional, Homo sapiens
# HepG2 [19] = test: Compound is evaluated for relative potency versus gamma-tocotrienol at 6 (h) time point in HepG2 cells; assay type: functional, Homo sapiens
# Rattus norvegicus [20] = species on record: Rattus norvegicus; test: Compound is evaluated for the inhibition of cholesterol biosynthesis in rat hepatocytes at a concentration of 210 (micro g/mL); assay type: functional, Hepatocyte
# Rattus norvegicus [21] = species on record: Rattus norvegicus; test: Compound is evaluated for the inhibition of cholesterol biosynthesis in rat hepatocytes at a concentration of 41 (micro g/mL); assay type: functional, Hepatocyte
# HepG2 [22] = test: Compound is evaluated for the inhibition of cholesterol synthesis in HepG2 cells for an incubation time of 6 (h); assay type: functional, cell-based; conditions: Homo sapiens; procedure, shortened: as §2
# Gallus gallus [23] = species on record: Gallus gallus; test: Compound is evaluated for the effect on lipid metabolism in 6-week-old male chickens at a concentration of 20 ppm in the diet and measured for HDL cholesterol (dose 15 p.p.m.); assay type: functional
# Gallus gallus [24] = species on record: Gallus gallus; test: Compound is evaluated for the effect on lipid metabolism in 6-week-old male chickens at a concentration of 20 ppm in the diet and measured for HDL cholesterol (dose 30 p.p.m.); assay type: functional
# Gallus gallus [25] = species on record: Gallus gallus; test: Compound is evaluated for the effect on lipid metabolism in 6-week-old male chickens at a concentration of 20 ppm in the diet and measured for HDL cholesterol dose 45 p.p.m.); assay type: functional
# Gallus gallus [26] = species on record: Gallus gallus; test: picomoles of mevalonic acid synthesized per minute per mg of microsomal protein (dose 15 p.p.m.); assay type: functional, organism-based
# Gallus gallus [27] = species on record: Gallus gallus; test: picomoles of mevalonic acid synthesized per minute per mg of microsomal protein(dose 30 p.p.m.); assay type: functional, organism-based
# Gallus gallus [28] = species on record: Gallus gallus; test: picomoles of mevalonic acid synthesized per minute per mg of microsomal […] 45 p.p.m.); assay type: functional, organism-based
# Gallus gallus [29] = species on record: Gallus gallus; test: Compound is evaluated for the effect on lipid metabolism in 6-week-old male chickens at a concentration of 20 ppm in the diet and measured for LDL cholesterol (dose 15 p.p.m.); assay type: functional; procedure, shortened: as §1
# Gallus gallus [30] = species on record: Gallus gallus; test: Compound is evaluated for the effect on lipid metabolism in 6-week-old male chickens at a concentration of 20 ppm in the diet and measured for LDL cholesterol (dose 30 p.p.m.); assay type: functional; procedure, shortened: as §1
# Gallus gallus [31] = species on record: Gallus gallus; test: Compound is evaluated for the effect on lipid metabolism in 6-week-old male chickens at a concentration of 20 ppm in the diet and measured for LDL cholesterol dose 45 p.p.m.); assay type: functional; procedure, shortened: as §1
# Gallus gallus [32] = species on record: Gallus gallus; test: Compound is evaluated for the effect on lipid metabolism in 6-week-old male chickens at a concentration of 20 ppm in the diet and measured for total cholesterol (dose 15 p.p.m.); assay type: functional
# Gallus gallus [33] = species on record: Gallus gallus; test: Compound is evaluated for the effect on lipid metabolism in 6-week-old male chickens at a concentration of 20 ppm in the diet and measured for total cholesterol (dose 30 p.p.m.); assay type: functional
# Gallus gallus [34] = species on record: Gallus gallus; test: Compound is evaluated for the effect on lipid metabolism in 6-week-old male chickens at a concentration of 20 ppm in the diet and measured for total cholesterol (dose 45 p.p.m.); assay type: functional
# Gallus gallus [35] = species on record: Gallus gallus; test: Compound is evaluated for the effect on lipid metabolism in 6-week-old male chickens at a concentration of 20 ppm in the diet and measured for HDL cholesterol (dose 45 p.p.m.); assay type: functional
# Gallus gallus [36] = species on record: Gallus gallus; test: picomoles of mevalonic acid synthesized per minute per mg of microsomal protein(dose 45 p.p.m.); assay type: functional, organism-based
# Gallus gallus [37] = species on record: Gallus gallus; test: Compound is evaluated for the effect on lipid metabolism in 6-week-old male chickens at a concentration of 20 ppm in the diet and measured for LDL cholesterol (dose 45 p.p.m.); assay type: functional; procedure, shortened: as §1
# Rattus norvegicus [38] = species on record: Rattus norvegicus; test: Percent inhibition at 250 ug/mL of binary mixtures of compound and alpha-tocotrienol on cholesterol synthesis in rat hepatocytes; assay type: functional, Hepatocyte
# [39] = Rattus norvegicus, Hepatocyte, read-out: IC50
structure (smiles),measurement,setting,value
CC(C)=CCC/C(C)=C/CC/C(C)=C/CC[C@]1(C)CCc2c(C)c(O)c(C)c(C)c2O1 [ALPHA-TOCOTRIENOL],HDL cholesterol,Gallus gallus [1],102 mg 100ml-1
same,HMGR activity,Gallus gallus [2],670
same,LDL cholesterol,Gallus gallus [3],55 mg 100ml-1
same,Total cholesterol,Gallus gallus [4],155 mg 100ml-1
same,Inhibition,HepG2 [5],15%
same,Inhibition,HepG2 [6],32%
same,Inhibition,Rattus norvegicus [7],53%
same,Inhibition,Rattus norvegicus [8],49%
same,Inhibition,Rattus norvegicus [9],8% and 20%
same,Inhibition,Rattus norvegicus [10],12% and 33%
same,IC50,Rattus norvegicus [11]; [39],> 1000 µg/mL
same,IC50,Rattus norvegicus [11]; hepatocyte,1300 µg/mL
same,Inhibition,Rattus norvegicus [12],8%
CC(C)=CCC/C(C)=C/CC/C(C)=C/CCC1(C)CCc2cc(O)ccc2O1 (racemic),Inhibition,HepG2 [13],56%
same,Inhibition,HepG2 [14],63%
CC(C)=CCC/C(C)=C/CC/C(C)=C/CCC1(C)CCc2c(C)c(O)c(C)c(C)c2O1 (racemic),Inhibition,HepG2 [13],19%
same,Inhibition,HepG2 [14],21%
same,IC50,HepG2 [15],380 µM
same,IC50,HepG2 [16],94 µM
same,Relative potency,HepG2 [17],0.016
same,Relative potency,HepG2 [18],0.03
same,Relative potency,HepG2 [19],0.027
same,Inhibition,Rattus norvegicus [20],17%
same,Inhibition,Rattus norvegicus [21],4%
same,IC50,HepG2 [22],110 µM
CC(C)=CCC/C(C)=C/CC/C(C)=C/CCC1(C)CCc2cc(O)c(C)c(C)c2O1 (racemic),HDL cholesterol,Gallus gallus [23],97 mg 100ml-1
same,HDL cholesterol,Gallus gallus [24],97 mg 100ml-1
same,HDL cholesterol,Gallus gallus [25],96 mg 100ml-1
same,HMGR activity,Gallus gallus [26],603
same,HMGR activity,Gallus gallus [27],561
same,HMGR activity,Gallus gallus [28],551
same,LDL cholesterol,Gallus gallus [29],44 mg 100ml-1
same,LDL cholesterol,Gallus gallus [30],39 mg 100ml-1
same,LDL cholesterol,Gallus gallus [31],32 mg 100ml-1
same,Total cholesterol,Gallus gallus [32],143 mg 100ml-1
same,Total cholesterol,Gallus gallus [33],138 mg 100ml-1
same,Total cholesterol,Gallus gallus [34],132 mg 100ml-1
same,Inhibition,HepG2 [5],62%
same,Inhibition,HepG2 [6],71%
same,IC50,HepG2 [15],5.9 µM
same,IC50,HepG2 [16],2.8 µM
same,IC50,HepG2 [22],3 µM
CC(C)=CCC/C(C)=C/CC/C(C)=C/CC[C@]1(C)CCc2cc(O)c(C)c(C)c2O1 [GAMMA-TOCOTRIENOL],HDL cholesterol,Gallus gallus [1],102 mg 100ml-1
same,HDL cholesterol,Gallus gallus [23],97 mg 100ml-1
same,HDL cholesterol,Gallus gallus [24],95 mg 100ml-1
same,HDL cholesterol,Gallus gallus [35],94 mg 100ml-1
same,HMGR activity,Gallus gallus [2],494
same,HMGR activity,Gallus gallus [26],606
same,HMGR activity,Gallus gallus [27],561
same,HMGR activity,Gallus gallus [36],546
same,LDL cholesterol,Gallus gallus [3],41 mg 100ml-1
same,LDL cholesterol,Gallus gallus [29],42 mg 100ml-1
same,LDL cholesterol,Gallus gallus [30],35 mg 100ml-1
same,LDL cholesterol,Gallus gallus [37],29 mg 100ml-1
same,Total cholesterol,Gallus gallus [32],141 mg 100ml-1
same,Total cholesterol,Gallus gallus [4],151 mg 100ml-1
same,Total cholesterol,Gallus gallus [33],132 mg 100ml-1
same,Total cholesterol,Gallus gallus [34],125 mg 100ml-1
same,Inhibition,HepG2 [5],64%
same,Inhibition,HepG2 [6],78%
same,Inhibition,Rattus norvegicus [38],64%
same,Inhibition,Rattus norvegicus [9],48% and 34%
same,Inhibition,Rattus norvegicus [10],61%
same,inhibition at 500 µg/mL,"Rattus norvegicus [10]; Rattus norvegicus, Hepatocyte",60%
same,IC50,Rattus norvegicus [11]; [39],270 µg/mL
same,IC50,Rattus norvegicus [11]; hepatocyte,360 µg/mL
same,Inhibition,Rattus norvegicus [12],28%
CC(C)=CCC/C=C/CCC1(C)CCc2cc(O)c(C)c(C)c2O1 (stereo not drawn),Inhibition,HepG2 [14],38%
